Experimental findings from ChEMBL document CHEMBL5543124, “Lead Compound Development of SRC-3 Inhibitors with Improved Pharmacokinetic Properties and Anticancer Efficacy” (J Med Chem, 2024) are described below.

Data set [1] in a line: Toxicity in SCID mouse orthotopically xenografted with human Panc-1-Luc cells assessed as change in body weight at 10 mg/kg,ip administration once daily for 63 days. It is filed as organism-based. The settings on record: in vivo, 1512 h, time 63 day. Summed up: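 Male SCID mice (8 weeks) received orthotopic pancreatic implants of Panc-1-Luc cells (0.5×10^6 per mouse). Mice randomized by luciferase imaging (n=5 per group). From day 8, dosed 10 mg/kg i.p. or solvent vehicle once daily. Body weight recorded weekly; mice euthanized at day 63.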

Data set [2] in a line: Oral bioavailability in CD-1 mouse at 10 mg/kg administration measured upto 48 hrs by LC-MS/MS analysis. It is filed as ADME, organism-based. The note with it: in vivo.
Data set [3] is described as follows: Half life in human liver microsomes at 1 uM incubated for 30 mins in presence of NADPH by LC-MS/MS analysis. In kind it is ADME, Microsome. The note with it: 0.5 h. In outline:
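Human liver microsomes (1 mg/mL final) in 100 mM phosphate buffer with or without NADPH; compound at 1 μM final, 37 °C. Samples taken at 0, 5, 10, 20, 30 min (0 and 30 min without NADPH), quenched with cold acetonitrile containing internal standards, analysed by LC-MS/MS; verapamil as control.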
On the technique in general: Liver microsomes are a subcellular fraction often used to study metabolism.

The nature of data set [4]: Half life in CD-1 mouse at 10 mg/kg,po administration measured upto 48 hrs by LC-MS/MS analysis. It is filed as ADME, organism-based. The settings on record: in vivo. In outline: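 Oral gavage in ICR male mice (n = 3); dosing solution 1 mg/mL in 20% DMSO, 16% PEG, 4% dextrose in PBS. Tail-vein blood (10 μL) taken at 15, 30 min and 1, 2, 4, 8, 24, 48 h. Plasma quantified by LC-MS/MS against a 0.5–1000 ng/mL calibration; parameters from a non-compartmental extravascular model.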

The target in data set [5] is Prostaglandin G/H synthase 1 (Homo sapiens, UniProt P23219). As to the kind of experiment: Inhibition of COX1 (unknown origin). It is filed as toxicity. Summed up: (§1)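 Tested in a commercial off-target safety screening panel of 78 targets. Values reported as RC50, taken as IC50 except for agonist mode, where RC50 is EC50.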
Chain of Prostaglandin G/H synthase 1 (P23219 whole entry): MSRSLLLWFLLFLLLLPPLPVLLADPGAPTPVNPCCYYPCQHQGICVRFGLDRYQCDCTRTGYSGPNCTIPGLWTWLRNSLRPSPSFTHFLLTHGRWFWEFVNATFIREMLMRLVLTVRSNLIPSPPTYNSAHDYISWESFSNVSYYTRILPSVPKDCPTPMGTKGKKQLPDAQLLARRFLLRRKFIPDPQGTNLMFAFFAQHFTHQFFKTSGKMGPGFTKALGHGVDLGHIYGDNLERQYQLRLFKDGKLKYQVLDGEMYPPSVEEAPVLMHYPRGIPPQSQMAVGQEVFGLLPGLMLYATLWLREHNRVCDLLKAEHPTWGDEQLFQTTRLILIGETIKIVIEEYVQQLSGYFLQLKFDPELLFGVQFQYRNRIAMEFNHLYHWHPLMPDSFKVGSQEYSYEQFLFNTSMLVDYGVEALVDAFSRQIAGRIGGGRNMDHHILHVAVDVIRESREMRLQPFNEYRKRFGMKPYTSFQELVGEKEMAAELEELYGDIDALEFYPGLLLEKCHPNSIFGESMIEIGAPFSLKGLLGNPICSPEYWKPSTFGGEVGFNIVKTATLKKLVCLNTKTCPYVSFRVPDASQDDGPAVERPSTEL
A further data set has as its system MDA-MB-468. Kind of data set: Cytotoxicity against human MDA-MB-468 cells assessed as chromatin accessibility alteration observed after 4 hrs by ATAC-seq analysis. In kind it is functional, cell-based. Summed up:
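MDA-MB-468 cells treated for 4 h (ATAC-seq) or 12 h (RNA-seq) before chromatin accessibility or transcript profiling.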

The target of data set [6] is Nuclear receptor coactivator 3 (Homo sapiens) (UniProt Q9Y6Q9). Kind of data set: Inhibition of recombinant His-tagged SRC-3 (unknown origin) expressed in baculovirus assessed as reduction in recruitment of p300 in ER complex at 0.15 uM incubated for 30 mins by pull-down based western blotting analysis. In outline: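 Purified baculovirus-expressed His-SRC-3-flag (0.1 μg) preincubated with compound or vehicle for 30 min on ice. Then 0.1 μg recombinant ERα and His-p300 plus ERE-containing DNA oligo and 1 μM 17β-estradiol added, 1 h on ice. ER complexes immunoprecipitated with anti-ERα antibody; SRC-3 and p300 detected by western blot.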
Chain of Nuclear receptor coactivator 3 (Homo sapiens) (Q9Y6Q9 2-1424 limits assumed): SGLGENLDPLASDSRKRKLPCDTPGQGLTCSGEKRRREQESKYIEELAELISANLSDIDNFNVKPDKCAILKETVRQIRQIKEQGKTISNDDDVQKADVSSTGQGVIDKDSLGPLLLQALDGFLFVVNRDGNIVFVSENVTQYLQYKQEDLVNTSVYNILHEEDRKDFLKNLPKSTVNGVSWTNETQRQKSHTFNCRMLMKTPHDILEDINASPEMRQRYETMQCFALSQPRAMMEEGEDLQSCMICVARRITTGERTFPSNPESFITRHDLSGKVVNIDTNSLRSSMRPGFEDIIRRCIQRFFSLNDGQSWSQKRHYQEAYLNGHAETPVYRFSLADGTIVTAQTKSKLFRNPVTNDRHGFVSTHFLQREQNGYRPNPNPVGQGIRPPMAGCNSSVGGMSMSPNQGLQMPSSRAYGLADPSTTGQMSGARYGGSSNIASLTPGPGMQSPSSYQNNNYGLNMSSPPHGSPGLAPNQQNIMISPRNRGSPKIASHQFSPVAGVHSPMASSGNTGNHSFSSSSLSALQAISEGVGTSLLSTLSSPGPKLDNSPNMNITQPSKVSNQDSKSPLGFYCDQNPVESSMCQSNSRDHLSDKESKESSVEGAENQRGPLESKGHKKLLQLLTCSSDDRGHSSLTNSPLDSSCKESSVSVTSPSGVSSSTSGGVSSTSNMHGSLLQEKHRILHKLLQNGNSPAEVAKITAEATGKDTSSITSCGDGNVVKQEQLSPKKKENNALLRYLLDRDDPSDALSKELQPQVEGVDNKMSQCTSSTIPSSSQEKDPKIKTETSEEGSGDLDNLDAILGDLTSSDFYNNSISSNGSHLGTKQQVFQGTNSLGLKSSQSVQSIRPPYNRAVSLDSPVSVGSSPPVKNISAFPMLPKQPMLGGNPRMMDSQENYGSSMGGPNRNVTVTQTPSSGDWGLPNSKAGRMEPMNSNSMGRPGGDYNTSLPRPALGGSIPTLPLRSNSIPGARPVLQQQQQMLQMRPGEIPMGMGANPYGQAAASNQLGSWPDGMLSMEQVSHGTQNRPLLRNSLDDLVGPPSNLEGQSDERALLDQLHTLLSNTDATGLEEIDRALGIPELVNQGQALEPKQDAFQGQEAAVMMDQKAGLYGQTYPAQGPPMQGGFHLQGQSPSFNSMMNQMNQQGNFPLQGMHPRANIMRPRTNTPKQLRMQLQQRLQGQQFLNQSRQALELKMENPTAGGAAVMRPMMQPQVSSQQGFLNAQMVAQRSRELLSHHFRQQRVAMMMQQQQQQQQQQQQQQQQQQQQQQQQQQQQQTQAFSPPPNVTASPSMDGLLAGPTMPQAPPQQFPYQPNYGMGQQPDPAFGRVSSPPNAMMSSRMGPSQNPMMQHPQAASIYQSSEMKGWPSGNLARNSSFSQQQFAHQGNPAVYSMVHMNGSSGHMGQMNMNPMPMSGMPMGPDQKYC
Background: A western blot detects proteins with antibodies after separation by electrophoresis.

The target in data set [7] is T1, Voltage-gated inwardly rectifying potassium channel KCNH2 (Homo sapiens, UniProt Q12809). As to the kind of experiment: Inhibition of hERG. In kind it is toxicity.
T1 sequence (Q12809 whole entry): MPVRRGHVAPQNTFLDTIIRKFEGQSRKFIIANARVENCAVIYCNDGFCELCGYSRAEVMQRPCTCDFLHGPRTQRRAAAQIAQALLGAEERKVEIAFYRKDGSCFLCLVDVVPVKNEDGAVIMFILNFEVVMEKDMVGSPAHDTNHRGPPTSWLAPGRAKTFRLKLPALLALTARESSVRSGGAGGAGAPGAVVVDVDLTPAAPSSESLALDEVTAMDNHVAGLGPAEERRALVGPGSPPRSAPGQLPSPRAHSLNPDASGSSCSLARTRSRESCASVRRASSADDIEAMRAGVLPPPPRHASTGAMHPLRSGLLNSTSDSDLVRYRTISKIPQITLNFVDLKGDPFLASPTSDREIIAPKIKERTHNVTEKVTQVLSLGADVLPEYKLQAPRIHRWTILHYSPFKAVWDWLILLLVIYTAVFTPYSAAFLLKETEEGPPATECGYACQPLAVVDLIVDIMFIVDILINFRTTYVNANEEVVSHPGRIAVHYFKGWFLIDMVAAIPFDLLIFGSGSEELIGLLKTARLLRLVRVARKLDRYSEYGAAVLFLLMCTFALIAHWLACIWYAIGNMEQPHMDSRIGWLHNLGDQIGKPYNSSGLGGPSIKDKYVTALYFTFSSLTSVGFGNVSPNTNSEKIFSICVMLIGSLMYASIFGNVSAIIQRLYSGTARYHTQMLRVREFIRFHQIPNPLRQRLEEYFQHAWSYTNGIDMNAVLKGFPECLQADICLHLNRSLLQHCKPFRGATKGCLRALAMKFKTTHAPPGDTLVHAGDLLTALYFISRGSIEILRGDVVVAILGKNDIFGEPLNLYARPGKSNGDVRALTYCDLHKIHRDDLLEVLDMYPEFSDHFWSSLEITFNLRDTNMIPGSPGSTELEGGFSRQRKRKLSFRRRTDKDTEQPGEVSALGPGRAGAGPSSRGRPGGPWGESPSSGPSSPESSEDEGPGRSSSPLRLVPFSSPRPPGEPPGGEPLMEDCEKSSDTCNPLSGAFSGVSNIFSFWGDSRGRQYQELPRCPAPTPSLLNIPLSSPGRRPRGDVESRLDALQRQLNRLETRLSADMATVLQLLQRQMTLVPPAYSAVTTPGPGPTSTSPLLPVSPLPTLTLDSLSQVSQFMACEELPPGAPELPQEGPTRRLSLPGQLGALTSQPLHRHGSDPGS
Another data set concerns PANC-1. Kind of data set: Cytotoxicity against human PANC-1 cells mediated with siRNA control assessed as inhibition of cell growth incubated for 72 hrs by MTT assay. It is filed as functional, cell-based. The settings on record: PANC-1, 72 h. In outline:
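PANC-1 cells with stable lentiviral shRNA knockdown of SRC-3 or control shRNA; SRC-3 levels checked by western blot. Cells treated with a dose series for 72 h and viability read by MTT.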

In data set [8] the target is T1, Voltage-gated inwardly rectifying potassium channel KCNH2. Kind of data set: Inhibition of hERG transfected in HEK293 cells by patch clamp assay. It is filed as toxicity, cell-based.
Data set [9] is described as follows: Drug concentration in CD-1 mouse plasma at 37.7 micromol/kg,ip administration measured after 22 hrs by LC-MS/MS analysis. It is filed as ADME, cell-free. The note with it: dose 37.7 µmol/kg. In outline: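 Female CD-1 mice (n = 3) dosed ip at 37.7 μmol/kg. Blood (20 μL) taken at 0.25, 5 and 22 h, processed to plasma, and drug quantified by LC-MS/MS.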
Data set [10] addresses 5-hydroxytryptamine receptor 2B (Homo sapiens, UniProt P41595). As to the kind of experiment: Antagonist activity at HTR2B (unknown origin) by calcium flux assay. In kind it is toxicity. In outline:
as §1
For orientation: Calcium assays in cells follow changes in intracellular calcium, usually with a dye or a luminescent sensor.

Data set [11] is described as follows: Stability in human plasma incubated upto 150 mins. It is filed as ADME, cell-free. The settings on record: 2.5 h.
For the next data set, the system named is MDA-PCa-118b. Kind of data set: Antitumor activity against patient derived MDA-PCa-118b cells xenografted in SCID mouse assessed as reduction in tumor burden in femur at 10 mg/kg,ip administration measured after 4 weeks by CT imaging analysis. The settings on record: Homo sapiens. In kind it is functional, organism-based. Summed up: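 AR-PDX 118b cells (1×10^5) injected via intra-femoral artery in male SCID mice (8–9 weeks). After 2 weeks, 10 mg/kg/day ip or vehicle for 4 weeks (n = 9/group). X-ray imaging every two weeks. At the end, femurs CT-scanned (5 per group) with 3D-reconstruction tumor size, and H&E histology used for tumor/femur area ratio.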

The source made the active and inactive calls. No cut-off for these calls is given here.

Chain of 5-hydroxytryptamine receptor 2B (P41595 whole entry): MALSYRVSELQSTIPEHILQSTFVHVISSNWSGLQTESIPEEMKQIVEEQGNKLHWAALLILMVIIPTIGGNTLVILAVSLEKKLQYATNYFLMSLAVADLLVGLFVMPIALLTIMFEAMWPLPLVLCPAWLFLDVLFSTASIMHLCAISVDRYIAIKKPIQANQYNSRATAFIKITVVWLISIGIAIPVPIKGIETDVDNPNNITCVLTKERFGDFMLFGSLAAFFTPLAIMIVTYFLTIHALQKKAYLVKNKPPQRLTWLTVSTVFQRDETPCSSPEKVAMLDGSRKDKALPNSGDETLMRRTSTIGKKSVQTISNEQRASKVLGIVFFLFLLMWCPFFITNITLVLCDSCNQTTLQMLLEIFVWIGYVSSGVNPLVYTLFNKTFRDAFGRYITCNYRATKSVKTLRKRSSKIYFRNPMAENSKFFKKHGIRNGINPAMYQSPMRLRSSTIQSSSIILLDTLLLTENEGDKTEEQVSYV

On to `C/C(=N\N=c1/[nH]c2cc(F)c(F)cc2n1C)c1ccc(F)cn1`, for which the Activity result in [1] is “Non-Toxic”. Further, the F in data set [2] stood at 24.6%. The values for the t1/2 in data set [3] and in data set [4] were 8.49 min and 14.3 h, respectively. Also, the IC50 (as a rule, the midpoint of a concentration-inhibition curve) came out at 3100 nM in data set [5]; 2700 nM in [7]; 25.2 nM in the data set on PANC-1; 1130 nM in [8]; 4100 nM in data set [10]. For the same molecule, the outcome with MDA-MB-468 and in the data set with MDA-PCa-118b was Active. Besides, in data set [6], the inhibition result is “Active”. Besides, the concentration at 22 h in data set [9] turned out to be 47 nM. Further, the Stability entry in [11] is given as “Stable”.
